The source of these data is ChEMBL document CHEMBL1955851, “Fatty acyl amide derivatives of doxorubicin: synthesis and in vitro anticancer activities” (Eur J Med Chem, 2011).

Calls of active or inactive are those of the source. No cut-off for these calls is given here.

For series [1], the system named is MDA-MB-468. Description: Antiproliferative activity against human MDA-MB-468 cells assessed as growth inhibition at 1 uM after 24 hrs by spectrophotometry. The class given is functional, cell-based. An outline of the steps: (§1)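 CellTiter 96 AQueous One (MTS) proliferation assay. Cells grown at 37 °C, 5% CO2, 10% FBS plus 1% penicillin-streptomycin. Medium was RPMI for CCRF-CEM and EMEM for MDA-MB-468, SK-OV-3 and HT-29. Compound at 1 μM in 4% DMSO, triplicate wells, incubated 24-120 h, then 1 h with reagent. A490 read. Survival % = (treated − medium)/(control − medium) × 100.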

The test system of series [2] is CCRF-CEM. Description: Antiproliferative activity against human CCRF-CEM cells assessed as growth inhibition at 1 uM after 24 to 96 hrs by spectrophotometry. In kind it is functional, cell-based. An outline of the steps:
as §1

The next series deals with HT-29. Description: Antiproliferative activity against human HT-29 cells assessed as growth inhibition at 1 uM after 120 hrs by spectrophotometry relative to control. Particulars: for inhibition of growth at 1 µM: HT-29, 120 h, read-out: GI. The class given is functional. An outline of the steps:
as §1

Series [3] can be described thus: n-Octanol-water partition coefficient, log P of the compound by shake flask method. The class given is physicochemical. Summed up:
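Shake-flask method. 100 µg of derivative partitioned between 300 µL 1-octanol and 300 µL distilled water, shaken 30 min, phases left to separate. Each phase quantified by UV spectroscopy against a standard spectrum. P = octanol/water concentration ratio, reported as Log P. Mean of three runs.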

For series [4], the system named is SK-OV-3. Description: Antiproliferative activity against human SKOV3 cells assessed as growth inhibition at 1 uM after 24 to 96 hrs by spectrophotometry. The class given is functional, cell-based. Summed up:
as §1

Series [5] relates to SK-OV-3. As to the kind of experiment: Antiproliferative activity against human SKOV3 cells assessed as growth inhibition at 1 uM after 96 hrs by spectrophotometry relative to control. The class given is functional. The settings on record: SK-OV-3, 96 h, read-out: GI. Summed up:
as §1

Series [6] has as its system MDA-MB-468. As to the kind of experiment: Antiproliferative activity against human MDA-MB-468 cells assessed as growth inhibition at 1 uM after 96 hrs by spectrophotometry relative to control. In kind it is functional. The settings on record: MDA-MB-468, 96 h, read-out: GI. Summed up: as §1
In series [7] the test system is CCRF-CEM. As to the kind of experiment: Antiproliferative activity against human CCRF-CEM cells assessed as growth inhibition at 1 uM after 96 hrs by spectrophotometry relative to control. In kind it is functional. The settings on record: read-out: GI. An outline of the steps: as §1

The term logP denotes the decadic logarithm of the partition coefficient of the neutral form, usually between octanol and water. For the molecule `COc1cccc2c1C(=O)c1c(O)c3c(c(O)c1C2=O)C[C@@](O)(C(=O)CO)C[C@@H]3O[C@H]1C[C@H](NC(C)=O)[C@H](O)[C@H](C)O1`, the “growth inhibition (GI)” value in the series with MDA-MB-468 [1] and with CCRF-CEM [2] was “inactive” throughout. Also, the “growth inhibition (GI)” value in the series on HT-29 and in the series with SK-OV-3 [4] was “Active” throughout. Moreover, in series [3], the logP was determined as 1.18.

As for `CCCCCCCCCCCC(=O)N[C@H]1C[C@H](O[C@H]2C[C@](O)(C(=O)CO)Cc3c(O)c4c(c(O)c32)C(=O)c2c(OC)cccc2C4=O)O[C@@H](C)[C@H]1O`, the results for the inhibition of growth at 1 µM in the series with SK-OV-3 [5], in the series on HT-29 and with MDA-MB-468 [6] were 58%, 64% and 38%, respectively. Also, the “growth inhibition (GI)” value with MDA-MB-468 [1] and in the series with CCRF-CEM [2] was “inactive” throughout.

For the molecule `CCSCCCCCCCCCCCC(=O)N[C@H]1C[C@H](O[C@H]2C[C@](O)(C(=O)CO)Cc3c(O)c4c(c(O)c32)C(=O)c2c(OC)cccc2C4=O)O[C@@H](C)[C@H]1O`, the “growth inhibition (GI)” value with MDA-MB-468 [1] and in the series with CCRF-CEM [2] was “inactive” in each case.

As for `CCCCCCCCCCCCCCCC(=O)N[C@H]1C[C@H](O[C@H]2C[C@](O)(C(=O)CO)Cc3c(O)c4c(c(O)c32)C(=O)c2c(OC)cccc2C4=O)O[C@@H](C)[C@H]1O`, the “growth inhibition (GI)” value in the series with MDA-MB-468 [1] and with CCRF-CEM [2] was “inactive” each time. Besides, the “growth inhibition (GI)” value with HT-29 and in the series with SK-OV-3 [4] was “Active” throughout.

For the molecule `CCCCCCCC(=O)N[C@H]1C[C@H](O[C@H]2C[C@](O)(C(=O)CO)Cc3c(O)c4c(c(O)c32)C(=O)c2c(OC)cccc2C4=O)O[C@@H](C)[C@H]1O`, the “growth inhibition (GI)” value with MDA-MB-468 [1] and with CCRF-CEM [2] was “inactive” in each case. In addition, the “growth inhibition (GI)” value with HT-29 and in the series with SK-OV-3 [4] was “Active” in each case.

For `COc1cccc2c1C(=O)c1c(O)c3c(c(O)c1C2=O)C[C@@](O)(C(=O)CO)C[C@@H]3O[C@H]1C[C@H](N)[C@H](O)[C@H](C)O1` [DOXORUBICIN], in series [3], the logP is 0.6.

As for `CCCCCCCCCCCCCC(=O)N[C@H]1C[C@H](O[C@H]2C[C@](O)(C(=O)CO)Cc3c(O)c4c(c(O)c32)C(=O)c2c(OC)cccc2C4=O)O[C@@H](C)[C@H]1O`, the inhibition of growth at 1 µM turned out to be 50% in the series on SK-OV-3 [5], 41% in the series with HT-29, 27% with CCRF-CEM [7] and 31% in the series on MDA-MB-468 [6]. Besides, in the series with MDA-MB-468 [1], the “growth inhibition (GI)” value was “inactive”.

For `CCCCCCCCCCCCCCCCCC(=O)N[C@H]1C[C@H](O[C@H]2C[C@](O)(C(=O)CO)Cc3c(O)c4c(c(O)c32)C(=O)c2c(OC)cccc2C4=O)O[C@@H](C)[C@H]1O`, the “growth inhibition (GI)” value in the series with MDA-MB-468 [1] and in the series on CCRF-CEM [2] was “inactive” throughout. In addition, the “growth inhibition (GI)” value with HT-29 and in the series with SK-OV-3 [4] was “Active” in each case.

With `CCCCCCCCCC(=O)N[C@H]1C[C@H](O[C@H]2C[C@](O)(C(=O)CO)Cc3c(O)c4c(c(O)c32)C(=O)c2c(OC)cccc2C4=O)O[C@@H](C)[C@H]1O`, the “growth inhibition (GI)” value in the series on MDA-MB-468 [1] and in the series on CCRF-CEM [2] was “inactive” throughout. The “growth inhibition (GI)” value in the series on HT-29 and in the series on SK-OV-3 [4] was “Active” throughout.

As to `CCCCCCCCCCCCCCCCCCCC(=O)N[C@H]1C[C@H](O[C@H]2C[C@](O)(C(=O)CO)Cc3c(O)c4c(c(O)c32)C(=O)c2c(OC)cccc2C4=O)O[C@@H](C)[C@H]1O`, the “growth inhibition (GI)” value with MDA-MB-468 [1] and in the series on CCRF-CEM [2] was “inactive” in each case. The “growth inhibition (GI)” value with HT-29 and with SK-OV-3 [4] was “Active” in each case.
